The source of these data is ChEMBL document CHEMBL5500387, “Design, synthesis of combretastatin A-4 piperazine derivatives as potential antitumor agents by inhibiting tubulin polymerization and inducing autophagy in HCT116 cells” (Eur J Med Chem, 2024).

By IC50 is commonly meant the concentration that gives 50% inhibition.

Assay [1] relates to HCT-116. The assay can be described thus: Cytotoxicity against human HCT-116 cells assessed as inhibition of cell proliferation measured after 72 hrs by CCK-8 assay. It is filed as functional, cell-based. The following applies: HCT-116, 72 h. In outline: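 Cells seeded at 2×10^3 per well and grown overnight in 10% FBS medium: HCT116 in McCoy's 5A, A549 and AGS in F-12K, SK-MES-1 in DMEM. Compounds added at varied concentrations with 0.1% DMSO control, 72 h at 37 °C. 10% CCK-8 for 2 h, then A450 read. Survival = (As−Ab)/(Ac−Ab)×100%. IC50 from curve fitting.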

For assay [2], the system named is HCT-116. Put plainly: Inhibition of cell invasion in human HCT-116 cells measured after 48 hrs by crystal violet staining based fluorescent inverted microscopic analysis. It is filed as functional. The following applies: dose 0.1-0.3 µM. Summed up: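 Transwell inserts were coated with Matrigel (1:3 in serum-free medium). HCT116 cells (1×10^4) in serum-free medium went in the upper chamber, with complete medium as stimulus. Treated with 0.1, 0.2 or 0.3 μM or 0.1% DMSO for 48 h at 37 °C. Fixed in 4% paraformaldehyde, stained with 0.1% crystal violet, and imaged. Counts analysed by ImageJ. At least three replicates.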

Assay [3] has as its system HCT-116. The assay can be described thus: Induction of cell cycle arrest in human HCT-116 cells assessed as accumulation of cells at S phase at 0.2 uM measured after 24 hrs by PI/RNase staining based flow cytometry analysis (reference value: 38.29%). Format: functional. In general terms: Flow cytometry measures light scatter and fluorescence of single cells or particles in a stream.

Assay [4] has as its system HCT-116. Put plainly: Induction of cell cycle arrest in human HCT-116 cells assessed as accumulation of cells at G0/G1 phase at 0.3 uM measured after 24 hrs by PI/RNase staining based flow cytometry analysis (reference value: 32.88%). It is filed as functional.
Assay [5] concerns HCT-116. Put plainly: Induction of cell cycle arrest at G2/M phase in human HCT-116 cells assessed as reduction in Cyclin B1 protein expression measured after 48 hrs by Western blot analysis. To be noted: dose 0.1-0.3 µM. It is filed as functional, cell-based. In outline:
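HCT116 cells given 0.1, 0.2 or 0.3 μM for 48 h, with 0.1% DMSO control. Lysates run on SDS-PAGE and blotted to PVDF. Probed with anti-Cdc2 and anti-Cyclin B1 (1:1000), β-actin as loading control, HRP secondary, and chemiluminescence. Band quantities expressed relative to control set to 1. Three independent experiments.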

In assay [6] the test system is HCT-116. Put plainly: Induction of autophagy in human HCT-116 cells transfected with mRFP-GFP-LC3 adenovirus assessed as increase in LC3 labeling by measuring increase in number of yellow dots measured after 24 hrs by immunofluorescence staining based confocal microscopic analysis. It is filed as functional, cell-based. The following applies: dose 0.1-0.3 µM. In outline:
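HCT116 cells on glass slides were infected with mRFP-GFP-LC3 adenovirus at 50% confluence and incubated 24 h. They were then treated 24 h with 0.1–0.3 μM or 0.1% DMSO. Fixed in 4% paraformaldehyde, mounted with DAPI, and yellow LC3 puncta imaged by confocal microscopy.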

Another assay has as its system A549. The assay can be described thus: Induction of apoptosis in human A549 cells assessed as late apoptotic cells at 0.3 uM measured after 24 hrs by Annexin V-APC/PI staining based flow cytometry analysis (reference value: 0.86%). Format: functional.
Assay [7] deals with HCT-116. The assay can be described thus: Antitumor activity against human HCT-116 cells xenografted in female BALB/c nude mouse assessed as tumor growth inhibition at 20 mg/kg, ip administered every 2 days for 20 days by vernier caliper relative to control. It is filed as functional. The following applies: HCT-116, 480 h, time 20 day, read-out: TGI. In outline:
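HCT116 cells (5×10^7/0.2 mL/mouse) injected subcutaneously beside the right forelimb of 5-week-old female BALB/c nude mice. At 100 mm³ tumour volume, mice randomised by weight and tumour size into four groups of ten. Saline vehicle control ip. Dosing for 20 days, then euthanasia and tumour weighing. Caliper diameters used; volume = W²×L/2.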

With `COc1ccc(/C=C(/C(=O)N2CCN(c3ccc(C)cc3)CC2)c2cc(OC)c(OC)c(OC)c2)cc1O`, the IC50 in the assay on HCT-116 [1] came out at 227 nM. The inhibition entry in the assay on HCT-116 [2] is “Dose-Dependent Effect”. For the same compound, the Activity in the assay with HCT-116 [3] is 21.17%; in the assay on HCT-116 [4] it was 5.43%; with HCT-116 [5], “Dose-Dependent Effect”; with HCT-116 [6], “Dose-Dependent Effect”; in the assay with A549 it was 8.87%. Also, in the assay with HCT-116 [7], the inhibition in vivo at 20 mg/kg was found to be 1.48%.
